# pIC50: −log10 of the molar value.
# Legend:
# [1] = Bioavailability in rat of PMEA prodrug; assay type: ADME, organism-based; conditions: in vivo
# Summary of the method: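 Male rats fasted 12-18 h, three per route. Reference: parent phosphonate iv bolus 30 mg/kg in normal saline via tail vein. Oral: parent at 30 mg/kg in 5% DMSO/water by gastric intubation; prodrugs as 5% DMSO/water solutions at 24-43 mg/kg PMEA equivalents. Urine collected 0-24 and 24-48 h in metabolism cages. PMEA measured by reversed-phase HPLC with fluorometric detection. Bioavailability = dose-normalized 0-48 h urinary PMEA, oral vs iv.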
# Vero = experiment: Concentration that reduced plaque formation by 50% was measured in HSV-2 infected vero cells in vitro; assay type: functional, cell-based; conditions: Chlorocebus sabaeus
# Summary of the method: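 Plaque reduction assay against HSV-2 strain G in infected Vero cells. IC50 taken as the concentration giving 50% reduction in plaque formation.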
# [2] = Oral bioavailability of compound in rat; assay type: ADME, organism-based; conditions: in vivo, read-out: Bioavailabiility
# Summary of the method: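 Fasted (12-18 h) male rats, three per route. Prodrugs were given by gastric intubation in 5% DMSO/water at 24-43 mg/kg PMEA equivalents. The reference was PMEA 30 mg/kg as an iv tail-vein bolus in saline. Urine was collected 0-24 and 24-48 h in metabolism cages and PMEA quantified by reversed-phase HPLC with fluorometric detection. Bioavailability is dose-normalized 0-48 h urinary PMEA, oral versus iv.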
# [3] = Oral bioavailability of compound in monkey; assay type: ADME, organism-based; conditions: simiiformes, in vivo, read-out: Bioavailabiility
SMILES,F [1],also measured
CC1(C)CNP(=O)(COCCn2cnc3c(N)ncnc32)NC1,5.8%,
CCN(CC)P(=O)(COCCn1cnc2c(N)ncnc21)N(CC)CC,7.2%,
Nc1ncnc2c1ncn2CCOCP(=O)(O)OCC(Cl)(Cl)Cl,2.5%,
CC(C)OP(=O)(COCCn1cnc2c(N)ncnc21)OC(C)C,44.4%,
CC(C)OP(=O)(O)COCCn1cnc2c(N)ncnc21,5%,
COP(=O)(O)COCCn1cnc2c(N)ncnc21,1.4%,
CC(C)(CN)CNP(=O)(O)COCCn1cnc2c(N)ncnc21,10.6%,
CC(C)(CO)COP(=O)(O)COCCn1cnc2c(N)ncnc21,0%,
CCN(CC)C(=O)COP(=O)(COCCn1cnc2c(N)ncnc21)OCOC(=O)C(C)(C)C (stereo not given),2.2%,
CCC(=O)OCOP(=O)(COCCn1cnc2c(N)ncnc21)OCOC(=O)CC,,pIC50 (Vero): 6.40
CC(C)CCOP(=O)(COCCn1cnc2c(N)ncnc21)OCCC(C)C,0.5%,
CC(C)COP(=O)(COCCn1cnc2c(N)ncnc21)OCC(C)C,0%,
CC(C)C(=O)OCOP(=O)(COCCn1cnc2c(N)ncnc21)OCOC(=O)C(C)C,,pIC50 (Vero): > 6.70
Nc1ncnc2c1ncn2CCOCP(=O)(Oc1ccccc1)Oc1ccccc1,11.1%,pIC50 (Vero): 4.11
CCOP(=O)(COCCn1cnc2c(N)ncnc21)OCOC(=O)C(C)(C)C (stereo not given),34.9%,
CC(=O)OCC(=O)COC(C)=O,5.8%,

SMILES,F [1],also measured
Nc1ncnc2c1ncn2CCOCP(=O)(OCC(Cl)(Cl)Cl)OCC(Cl)(Cl)Cl,10.6%,
CC(C)(C)C(=O)OCOP(=O)(O)COCCn1cnc2c(N)ncnc21,6.5%,pIC50 (Vero): 4.66
CC1(C)COP(=O)(COCCn2cnc3c(N)ncnc32)OC1,0%,
Nc1ncnc2c1ncn2CCOCP1(=O)OCCCO1,0.7%,
CCN(CC)C(=O)COP(=O)(O)COCCn1cnc2c(N)ncnc21,3.5%,
Nc1ncnc2c1ncn2CCOCP(=O)(O)OCc1ccc([N+](=O)[O-])cc1,1.9%,
CCOP(=O)(O)COCCn1cnc2c(N)ncnc21,0%,pIC50 (Vero): < 3.52
Nc1ncnc2c1ncn2CCOCP(=O)(OCc1ccc([N+](=O)[O-])cc1)OCc1ccc([N+](=O)[O-])cc1,1.7%,
CCCCCCCCOP(=O)(O)COCCn1cnc2c(N)ncnc21,0.8%,
Nc1ncnc2c1ncn2CCOCP(=O)(O)OCC(F)(F)CO,3.5%,
CCOP(=O)(COCCn1cnc2c(N)ncnc21)OCC,42%,pIC50 (Vero): < 3.52
Nc1ncnc2c1ncn2CCOCP(=O)(O)Oc1ccccc1,14%,pIC50 (Vero): 4.02
COP(=O)(COCCn1cnc2c(N)ncnc21)OC,0%,
CC(C)(C)C(=O)OCOP(=O)(COCCn1cnc2c(N)ncnc21)OCOC(=O)C(C)(C)C [ADEFOVIR DIPIVOXIL],17.3%,pIC50 (Vero): 6.22
Nc1ncnc2c1ncn2CCOCP(=O)(O)O [ADEFOVIR],7.8%,bioavailability [2]: 11%; bioavailability [3]: < 1%; pIC50 (Vero): 3.92
